# Screening data (PubChem BioAssay)
# MrgX1 antagonist: antagonists of human MrgX1 receptor, primary screen, HEK293 cells, Fluo-4 calcium flux. Mas-related G-protein coupled receptor member X1 (Homo sapiens), Q96LB2. BAM8-22 antagonism; active compounds read low. B-score at 10 µM. 1.3% of 310,000 active. AID 588676, 2011;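 active = calcium-response B-score plate-corrected more than 3 library SD below zero, starting fluorescence within 5 deviations, no agonist response on first addition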;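 note: peak minus trough fluorescence over baseline after final BAM8-22 challenge near maximal dose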
# Target sequence (Q96LB2 whole entry, looked up): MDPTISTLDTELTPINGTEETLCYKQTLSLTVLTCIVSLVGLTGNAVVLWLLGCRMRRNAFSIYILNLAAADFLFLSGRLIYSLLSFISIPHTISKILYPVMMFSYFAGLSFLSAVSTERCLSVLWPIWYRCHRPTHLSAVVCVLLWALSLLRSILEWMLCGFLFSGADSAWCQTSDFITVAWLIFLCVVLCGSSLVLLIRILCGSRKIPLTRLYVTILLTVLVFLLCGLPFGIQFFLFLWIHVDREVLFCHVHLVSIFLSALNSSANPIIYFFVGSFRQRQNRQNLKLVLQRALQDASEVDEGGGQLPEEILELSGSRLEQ
# MrgX1 PAM: positive allosteric modulators of MrgX1, primary screen, HEK293 cells, Fluo-4 calcium flux | B-score at 10 µM | 0.63% of 310,000 active | Mas-related G-protein coupled receptor member X1 (Homo sapiens), Q96LB2 | AID 588675, 2011 | FDSS; active compounds read high;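 active = plate-corrected calcium response at least 3 library SD above typical, normal starting fluorescence, not activating the receptor alone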;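 note: compound read alongside a low EC10 to EC30 dose of BAM8-22 agonist; peak minus trough fluorescence over baseline measured at the second addition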
# RGS4 inh: RGS4 inhibitors, primary screen, cell-based, HEK293 M3R inducible RGS4, calcium flux. Regulator of G-protein signaling 4 (Homo sapiens), P49798. Fluo-4 calcium flux; active compounds read high; triggered by carbachol at its EC20. B-score at 10 µM. 0.45% of 310,000 active;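 active = B-score, a plate-corrected calcium signal, over three deviations above library mean, with baseline fluorescence within five deviations of library mean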;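 note: RGS4 expression induced by doxycycline in cells with stable M3 receptor; B-score is computed from the integrated fluorescence ratio over baseline after carbachol; higher B-score means a larger calcium signal and so more RGS4 inhibition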
# Target sequence (P49798 whole entry, looked up): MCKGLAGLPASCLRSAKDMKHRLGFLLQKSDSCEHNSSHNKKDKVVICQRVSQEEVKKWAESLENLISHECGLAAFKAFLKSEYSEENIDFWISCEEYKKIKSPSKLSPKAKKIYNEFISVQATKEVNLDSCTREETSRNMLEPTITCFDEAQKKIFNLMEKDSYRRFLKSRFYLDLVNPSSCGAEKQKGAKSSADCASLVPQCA
# MrgX1 ag: agonists of human MrgX1 receptor, primary screen, HEK293 cells, Fluo-4 calcium flux; 0.44% of 310,000 active; Fluo-4 calcium fluorescence, agonist mode; active compounds read high; B-score at 10 µM;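 active = calcium response B-score plate-corrected fluorescence ratio at least 3 library SD, with starting fluorescence B-score inside 5 SD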
#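 System – MrgX1-expressing HEK293 cells · Incubation – cells plated overnight, dye loaded 0.5 h 37 °C, 0.5 h room temperature · Technique – kinetic Fluo-4 NW fluorescence of intracellular calcium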
# RGS4 act: RGS4 potentiators or activators, primary screen, cell-based, HEK293 M3R inducible RGS4, calcium flux; carbachol calcium flux Fluo4; active compounds read low; B-score at 10 µM; 0.92% of 310,000 active; AID 463111, 2010;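 active = B-score of the integrated calcium signal more than 4 SD below the library mean, with starting fluorescence not abnormally high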;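 note: negative B-score means reduced calcium response which marks RGS4 activation or potentiation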
#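 Detection: kinetic calcium fluorescence imaging with Fluo4-AM dye, 2 µM / Material: HEK293 cells with stable M3R and inducible RGS4 / Schedule: recording 10 s baseline at 1 Hz, 100 s post-agonist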
# Kir21 inh: inhibitors of mouse Kir2.1 inward-rectifier potassium channel; Inward rectifier potassium channel 2 (Mus musculus), P35561; HEK293-Kir2.1, FluxOR thallium flux fluorescence; active compounds read low; B-score at 10 µM; 0.85% of 310,000 active;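 active = fluorescence ratio B-score at or below minus 3 SD of library scores, with starting-brightness B-score within 2 SD, cut at about -4.2 in these data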;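 note: channel flux triggered by added potassium and thallium sulfate stimulus; B-score of peak minus minimum fluorescence over baseline after thallium stimulus; more negative B-score means stronger Kir2.1 block with less thallium influx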
# MrgX1 allo conf: MrgX1 positive allosteric modulators, duplicate retest, confirmation, HEK293 cells, Fluo-4 calcium flux; Fluo-4 calcium fluorescence, FDSS; 13% of 1,200 active; activation (ratio percentage), % at 10 µM; shares compounds with MrgX1 PAM;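 active = ratio at least 3 SD above the weak peptide control, stable starting fluorescence, no direct agonism earlier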;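 note: compound followed by low BAM8-22 agonist challenge near EC20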
# HEK293 Ca flux: nonspecific calcium signal in parental HEK293, confirmation, counter-screen for MrgX1 antagonist project, parental HEK293 cells, Fluo-4 calcium flux | shares compounds with MrgX1 antagonist | Fluo-4 calcium fluorescence, FDSS | fluorescence ratio F(max-min)/F0 at 10 µM | 2% of 4,000 active | AID 624111, 2012;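 active = duplicate-averaged calcium fluorescence ratio at least three times the standard deviation of buffer wells, a nonspecific response in parental cells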
# HEK293 Ca counter: calcium response in parental HEK293 cells, primary screen, counter-screen for MrgX1 allosteric activator project, cell-based, Fluo-4 calcium flux, duplicate; shares compounds with MrgX1 antagonist; Fluo-4 fluorescence ratio; active compounds read high; fluorescence ratio F(max-min)/F0 at 10 µM; 0.4% of 4,000 active; AID 624114, 2012;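 active = calcium fluorescence ratio, averaged over duplicates, at least 3 SD of the buffer-well ratio, meaning a nonspecific response in receptor-free cells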;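 note: untransfected parental HEK293 lacking MrgX1 used as counterscreen for MrgX1 allosteric activators; fluorescence change taken during the second addition on a kinetic imager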
# HEK293 Ca cntr2: calcium response in parental HEK293 cells, primary screen, counter-screen for MrgX1 agonist project, cell-based, Fluo-4 calcium flux, duplicate, agonist mode; Fluo-4 calcium fluorescence (FDSS); active compounds read high; fluorescence ratio F(max-min)/F0 at 10 µM; 8.7% of 4,000 active; shares compounds with MrgX1 antagonist;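 active = calcium fluorescence ratio at least three times the spread of buffer wells, meaning a non-specific response in parental cells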
# * hit, by the source's call; i = inactive; . = no result given. An excerpt weighted towards active compounds, which were near 4.1% of everything screened.
SMILES,MrgX1 antagonist,MrgX1 PAM,RGS4 inh,MrgX1 ag,RGS4 act,Kir21 inh,MrgX1 allo conf,HEK293 Ca flux,HEK293 Ca counter,HEK293 Ca cntr2
Cc1ccccc1OCCCCn1c(CO)nc2ccccc21,i,i,i,i,i,-0.1,.,.,.,.
COc1ccc(C(O)Cn2c(=N)n(CCCN(C)C)c3ccccc32)cc1 (centres undefined),i,i,i,i,i,-0.63,.,.,.,.
c1ccc(-c2nnnc3ccccc23)cc1,i,i,i,i,i,-1.8,.,.,.,.
CCOC(=O)Nc1ccc2c(c1)N(C(=O)OC)c1ccccc1CC2,i,i,i,i,i,-0.48,.,.,.,.
Nc1nc(C(c2ccccc2)c2ccccc2)cs1,i,8.7*,i,i,i,0.39,i,i,i,i
CCOCCCNC(=O)C(NC(=O)CNC(=O)c1ccccc1)c1ccccc1 (centres undefined),i,i,i,i,i,-0.7,.,.,.,.
O=C(NC1CCS(=O)(=O)C1)c1ccc(S(=O)(=O)N2CCCCC2)cc1 (centres undefined),i,i,i,i,i,0.01,.,.,.,.
Cc1nc2ccccc2c2oc(C(=O)N3CC(C)CC(C)C3)cc12 (centres undefined),i,i,i,i,i,0.25,.,.,.,.
NC(=O)COC(=O)c1cccc(S(=O)(=O)N2CCCCC2)c1,i,11*,i,i,i,0.1,i,i,i,i
CN(C)CCn1c(=S)[nH]c2ncccc2c1=O,i,13*,i,i,i,0.82,i,i,i,i
Cc1cc(C)cc(NC(=S)N2CCC(NC(=O)C3CCCCC3)CC2)c1,i,8.6*,i,i,i,0,i,i,i,i
O=C(Cc1ccc(Cl)cc1)Oc1cccc2cccnc12,i,i,.,i,.,.,.,.,.,.
C=CC[N+]1(CC#Cc2ccccc2)CCCC1,i,i,i,i,i,-1.1,.,.,.,.
CC(=O)c1cc(CC=C(C)C)c(O)cc1O,i,9.9*,i,i,i,1.2,i,i,i,i
CC1(C)c2ccccc2N(CC(N)=O)C12C=Cc1ccccc1O2 (centres undefined),i,6.8*,i,i,i,-0.99,i,i,i,i
COc1ccc(CCNS(=O)(=O)c2ccc3c(c2)NC(=O)CO3)cc1OC,i,33*,i,i,i,0.35,i,i,i,i
O=C(Nc1ccccc1C(=O)O)c1cccc(NC(=O)c2ccc(Br)o2)c1,i,17*,i,i,i,0.86,i,i,i,i
